{"source": "ChEMBL document CHEMBL1143814", "about": "“Clinical and pharmacokinetic data support once-daily low-dose boosted saquinavir (1,200 milligrams saquinavir with 100 milligrams ritonavir) in treatment-naive or limited protease inhibitor-experienced human immunodeficiency virus-infected patients” (Antimicrob Agents Chemother, 2007)", "format_in_all_cases": "ADME, organism-based", "key": {"[1]": {"assay": "Elimination half life in PBMC cellular compartment of HIV infected patient after 24 hrs", "conditions": "human", "how_it_was_run": "(§1)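 PBMC drug levels, same once-daily saquinavir/ritonavir 1,200/100 mg regimen at steady state, same sampling times. PBMC were isolated from EDTA blood diluted 1:1 in PBS (pH 7.4) by Ficoll density centrifugation and washed twice in PBS. Pellet volume was taken as equal to its weight. Pellets were frozen at −70°C and assayed by HPLC-UV at 215 nm. Analysis was noncompartmental, with the terminal phase from the 12–24 h points.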"}, "[2]": {"assay": "AUC (0 to 24 hrs) in PBMC cellular compartment of HIV infected patient after 24 hrs", "set-up": "time < 24 hr", "conditions": "human", "how_it_was_run": "as §1"}, "[3]": {"species": "Homo sapiens", "assay": "Ratio of elimination half life in PBMC cellular compartment to plasma in HIV infected virological failure patient", "how_it_was_run": "(§2)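 Steady-state study (≥1 month on once-daily saquinavir 1,200 mg + ritonavir 100 mg with two NRTIs). 24-h profile: blood drawn predose and at 2, 4, 6, 8, 12 and 24 h after supervised intake. Plasma was separated, and PBMC were isolated on a Ficoll gradient, weighed, and volume was taken as weight. Saquinavir was measured by HPLC-UV at 215 nm (LLOQ 40 ng/ml). Noncompartmental analysis was used, with terminal slope from the 12–24 h points. Ratio = intracellular/plasma.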"}, "[4]": {"assay": "Ratio of AUC (0 to 24 hrs) in PBMC cellular compartment to plasma in HIV infected patient", "conditions": "human, read-out: AUC_ratio", "how_it_was_run": "as §2"}, "[5]": {"assay": "Elimination half life in PBMC cellular compartment of HIV infected virological failure patient after 24 hrs", "conditions": "human", "how_it_was_run": "as §1"}, "[6]": {"assay": "Cmin in PBMC cellular compartment of HIV infected virological failure patient after 24 hrs", "conditions": "human, read-out: Cmin", "how_it_was_run": "as §1"}, "[7]": {"assay": "Ratio of Cmin in PBMC cellular compartment to plasma in HIV infected virological failure patient", "conditions": "human, read-out: Cmin_ratio", "how_it_was_run": "(§3)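 Trough (Cmin) saquinavir was sampled at steady state on once-daily 1,200/100 mg saquinavir/ritonavir, either as the 24-h point of the full profile or as a single sample 24 ± 0.5 h postdose. Plasma and Ficoll-isolated PBMC (volume from weight) were assayed by HPLC-UV at 215 nm (LLOQ 40 ng/ml). Ratio = intracellular/plasma concentration.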"}, "[8]": {"assay": "Cmin in HIV infected patient plasma after 24 hrs", "conditions": "human, read-out: Cmin", "how_it_was_run": "(§4)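 Plasma PK at steady state (≥1 month) in HIV patients on once-daily saquinavir 1,200 mg plus ritonavir 100 mg and two NRTIs. EDTA blood was drawn predose and at 2, 4, 6, 8, 12 and 24 h after supervised intake, or as a single 24 ± 0.5 h trough. Plasma was stored at −70°C and assayed by HPLC-UV at 215 nm (LLOQ 40 ng/ml). Parameters were noncompartmental, with the terminal slope from the 12–24 h points.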"}, "[9]": {"assay": "AUC (0 to 24 hrs) in PBMC cellular compartment of HIV infected virological failure patient", "set-up": "time < 24 hr", "conditions": "human", "how_it_was_run": "as §1"}, "[10]": {"assay": "AUC (0 to 24 hrs) in HIV infected virological failure patient plasma", "set-up": "time < 24 hr", "conditions": "human", "how_it_was_run": "as §2"}, "[11]": {"assay": "Elimination half life in HIV infected patient plasma after 24 hrs", "conditions": "human", "how_it_was_run": "as §4"}, "[12]": {"species": "Homo sapiens", "assay": "Ratio of Cmax in PBMC cellular compartment to plasma in HIV infected patient", "how_it_was_run": "as §2"}, "[13]": {"assay": "Cmax in PBMC cellular compartment of HIV infected virological failure patient after 24 hrs", "conditions": "human", "how_it_was_run": "as §1"}, "[14]": {"assay": "Ratio of Cmin in PBMC cellular compartment to plasma in HIV infected patient", "conditions": "human, read-out: Cmin_ratio", "how_it_was_run": "as §3"}, "[15]": {"assay": "Cmax in HIV infected patient plasma after 24 hrs", "conditions": "human", "how_it_was_run": "as §4"}, "[16]": {"assay": "AUC (0 to 24 hrs) in HIV infected patient plasma after 24 hrs", "set-up": "time < 24 hr", "conditions": "human", "how_it_was_run": "as §4"}, "[17]": {"species": "Homo sapiens", "assay": "Ratio of Cmax in PBMC cellular compartment to plasma in HIV infected virological failure patient", "how_it_was_run": "as §2"}, "[18]": {"assay": "Cmax in HIV infected virological failure patient plasma after 24 hrs", "conditions": "human", "how_it_was_run": "as §4"}, "[19]": {"assay": "Ratio of AUC (0 to 24 hrs) in PBMC cellular compartment to plasma in HIV infected virological failure patient", "conditions": "human, read-out: AUC_ratio", "how_it_was_run": "as §2"}, "[20]": {"assay": "Elimination half life in HIV infected virological failure patient plasma after 24 hrs", "conditions": "human", "how_it_was_run": "as §4"}, "[21]": {"assay": "Cmin in HIV infected virological failure patient plasma after 24 hrs", "conditions": "human, read-out: Cmin", "how_it_was_run": "as §4"}, "[22]": {"species": "Homo sapiens", "assay": "Ratio of elimination half life in PBMC cellular compartment to plasma in HIV infected patient", "how_it_was_run": "as §2"}, "[23]": {"conditions": "in the assay text read “HIV infected patient” for “HIV infected virological failure patient”"}}, "data": [{"molecule": "CC(C)(C)NC(=O)[C@@H]1C[C@@H]2CCCC[C@@H]2CN1C[C@@H](O)[C@H](Cc1ccccc1)NC(=O)[C@H](CC(N)=O)NC(=O)c1ccc2ccccc2n1", "note": "[SAQUINAVIR]", "values": [{"measurement": "half-life", "setting": "[1]", "result": 12.5, "unit": "h"}, {"measurement": "AUC(0-t) at 24 h", "setting": "[2]", "result": 99500, "unit": "ng·h/mL"}, {"measurement": "t1/2_ratio", "setting": "[3]", "result": 1.5}, {"measurement": "Kp", "setting": "[4]", "result": 2.75}, {"measurement": "half-life", "setting": "[5]", "result": 10.9, "unit": "h"}, {"measurement": "concentration at 24 h", "setting": "[6]; [23]", "result": 996, "unit": "ng/mL"}, {"measurement": "concentration at 24 h", "setting": "[6]", "result": 1220, "unit": "ng/mL"}, {"measurement": "Kp", "setting": "[7]", "result": 3.01}, {"measurement": "concentration at 24 h", "setting": "[8]", "result": 431, "unit": "ng/mL"}, {"measurement": "AUC(0-t) at 24 h", "setting": "[9]", "result": 132000, "unit": "ng·h/mL"}, {"measurement": "AUC(0-t) at 24 h", "setting": "[10]", "result": 35300, "unit": "ng·h/mL"}, {"measurement": "half-life", "setting": "[11]", "result": 8.25, "unit": "h"}, {"measurement": "Cmax_ratio", "setting": "[12]", "result": "2.75 (null)"}, {"measurement": "Cmax", "setting": "[13]", "result": 15200, "unit": "ng/mL"}, {"measurement": "Cmax", "setting": "[13]; [23]", "result": 10100, "unit": "ng/mL"}, {"measurement": "Kp", "setting": "[14]", "result": 2.39}, {"measurement": "Cmax", "setting": "[15]", "result": 3670, "unit": "ng/mL"}, {"measurement": "AUC(0-t) at 24 h", "setting": "[16]", "result": 34300, "unit": "ng·h/mL"}, {"measurement": "Cmax_ratio", "setting": "[17]", "result": "4.46 (null)"}, {"measurement": "Cmax", "setting": "[18]", "result": 3320, "unit": "ng/mL"}, {"measurement": "Kp", "setting": "[19]", "result": 3.53}, {"measurement": "half-life", "setting": "[20]", "result": 8.51, "unit": "h"}, {"measurement": "concentration at 24 h", "setting": "[21]", "result": 384, "unit": "ng/mL"}, {"measurement": "t1/2_ratio", "setting": "[22]", "result": 1.5}]}]}
